The text below walks through data of the array DNA melting data of Ke et al. (doi:10.1101/2024.01.08.574731).

Data set [1] is described as follows: folding enthalpy; higher = less favourable; fluorescence melt of hairpins on a sequencing array, two-state fit. As to conditions: sodium 0.088 M. A digest of the protocol: (§1)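 Cy3 fluorescence of library hairpins on a sequenced MiSeq flow cell, with annealed Cy3 and quencher oligos, was imaged in 50 mM Na-HEPES pH 8.0, 25 mM NaCl in 2.5 °C steps up to 60 °C. Signals were normalised to pre-quench Cy3 and to control variants. Melting temperature and folding enthalpy came from bootstrapped two-state fits, inverse-variance combined over four replicates. Fitted temperatures were raised by 9.35 °C to match UV melts.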

A short description of data set [2]: melting temperature; fluorescence melt of hairpins on a sequencing array, two-state fit, raised by 9.35 °C to match UV melts. As to conditions: sodium 0.088 M. A digest of the protocol:
as §1

GGTCCTGAAAAGGACC ((((((....)))))): in data set [1], the folding enthalpy was -30.9 kcal/mol. The Tm in data set [2] was found to be 68.2 °C.
The corresponding values for GCAAACACGAAAGTGTGC (((..(((....)))))) are -15.4 kcal/mol and 48.6 °C.
For the sequence GATCCATGGGTGGATC ((((((....)))))), the folding enthalpy in data set [1] was -41.4 kcal/mol. Besides, in data set [2], the Tm worked out at 54.4 °C.
Take GATCCTCTTAGGATC ((((((...)))))): the folding enthalpy in data set [1] is -35.3 kcal/mol. Moreover, the Tm in data set [2] was 55.2 °C.
Take GAAGTTGGAAACAACTTC (((((((....))))))): the folding enthalpy in data set [1] is -41.2 kcal/mol. The Tm in data set [2] was 57.3 °C.
Consider GTAGAGGGAAACCCCTAC ((((.((....)).)))), for which, in data set [1], the folding enthalpy was -20.4 kcal/mol. The Tm in data set [2] worked out at 39.2 °C.
In the case of GTCATACGAAAGTAGAC (((.(((....)))))), the folding enthalpy in data set [1] was -28.2 kcal/mol. In data set [2], the Tm came out at 42.4 °C.
Turning to GAAGCAGGAAACCGCTTC (((((.(....).))))), the folding enthalpy in data set [1] was -30.4 kcal/mol. Besides, the Tm in data set [2] came out at 47.1 °C.
The corresponding values for GTCAACGGAAACGTCGAC (((.(((....))).))) are -33 kcal/mol and 44.4 °C.
On to GATCAGTGACTGATC ((((((...)))))), for which the folding enthalpy in data set [1] is -26.2 kcal/mol. For the same sequence, the Tm in data set [2] was 48.7 °C.
The corresponding values for TACGGGAAACCGTA (((((....))))) are -15.8 kcal/mol and 48.5 °C.
The corresponding values for GCTGTGCGAAAGCATTGC ((..(((....)))..)) are -20.7 kcal/mol and 53.5 °C.
As to GCTGCCTCGAAAGAGAGC (((..(((....)))))), the folding enthalpy in data set [1] was -14 kcal/mol. The Tm in data set [2] worked out at 42.3 °C.
Turning to GCTGAGCGAAAGCTACGC ((..(((....)))..)), in data set [1], the folding enthalpy is -16.3 kcal/mol. For the same sequence, the Tm in data set [2] came out at 44.4 °C.
The corresponding values for GGTTGCGAAAGCACGACC ((((((....)))..))) are -15.8 kcal/mol and 40.6 °C.
With GAGGCGGGAAACCGTCTC (((.(((....))).))), the folding enthalpy in data set [1] is -38.3 kcal/mol. Also, the Tm in data set [2] came out at 56.8 °C.
The corresponding values for GCGTATCCGAAAGGACGC (((..(((....)))))) are -27.1 kcal/mol and 50.2 °C.
The corresponding values for GATCTGATGTCAGATC ((((((....)))))) are -53.1 kcal/mol and 49.1 °C.
In the case of GATCAAAGGGTTGATC ((((((....)))))), the folding enthalpy in data set [1] is -28.3 kcal/mol. For the same sequence, the Tm in data set [2] was 39.1 °C.
The corresponding values for GATCAACGAGTTGATC ((((((....)))))) are -51 kcal/mol and 55.6 °C.
The corresponding values for GGTTGCGAAAGCATTACC ((((((....)))..))) are -17.7 kcal/mol and 37.8 °C.
The corresponding values for GCTAAACGAAAGTTAAGC (((.(((....))).))) are -29.1 kcal/mol and 44.3 °C.
Turning to GATCCCATGCGGGATC ((((((....)))))), the folding enthalpy in data set [1] was -34 kcal/mol. For the same sequence, in data set [2], the Tm came out at 60.6 °C.
In the case of GCGCCGCGAAAGCATCGC (((..((....))..))), in data set [1], the folding enthalpy is -17 kcal/mol. In addition, the Tm in data set [2] amounted to 51.2 °C.
As for GTATAAACGAAAGTTTAC (((..(((....)))))), in data set [1], the folding enthalpy is -11.8 kcal/mol. Moreover, the Tm in data set [2] stood at 29.4 °C.
Take GCCTCAACGAAAGTTGGC (((..(((....)))))): the folding enthalpy in data set [1] is -12.4 kcal/mol. Further, the Tm in data set [2] amounted to 42.9 °C.
For the sequence GCAACGGGAAACCGTTAC (.(((((....))))).), the folding enthalpy in data set [1] is -13.3 kcal/mol. Moreover, in data set [2], the Tm worked out at 38.6 °C.
With GAGACGGGAAACCGTCTC (((((((....))))))), the folding enthalpy in data set [1] was -28 kcal/mol. Besides, the Tm in data set [2] worked out at 69 °C.
Consider GATTGTGAAAACAATC ((((((....)))))), for which the folding enthalpy in data set [1] was -35.9 kcal/mol. The Tm in data set [2] worked out at 51.4 °C.
GGTTGTCGAAAGACCACC (((.(((....))).))): the folding enthalpy in data set [1] was -26.2 kcal/mol. Also, the Tm in data set [2] was found to be 48.3 °C.
On to GGACACGGAAACGCGTCC ((((.((....)).)))), for which, in data set [1], the folding enthalpy was -46.4 kcal/mol. The Tm in data set [2] was determined as 54.6 °C.
The corresponding values for GGACCCGGAAACGGATCC (((.(((....))).))) are -38.5 kcal/mol and 49.8 °C.
The corresponding values for GCCTCCGAAAGGACTGGC ((((((....)))..))) are -27.8 kcal/mol and 44.4 °C.
For the sequence GGTCATGGAAACATAACC (((.(((....))).))), in data set [1], the folding enthalpy is -18.5 kcal/mol. The Tm in data set [2] turned out to be 31.6 °C.
With GAAAGCGAAAGCTTTTTC ((((((....)))..))), the folding enthalpy in data set [1] was -14.2 kcal/mol. In addition, the Tm in data set [2] turned out to be 49 °C.
As for TGAAAGAAATTTCA (((((....))))), in data set [1], the folding enthalpy is -5.86 kcal/mol. The Tm in data set [2] amounted to 26.4 °C.
With GCACAACGAAAGTTATGC (((.(((....))).))), in data set [1], the folding enthalpy was -34.9 kcal/mol. The Tm in data set [2] came out at 44.5 °C.
For the sequence GATCTAAAGATAGATC ((((((....)))))), in data set [1], the folding enthalpy was -16.5 kcal/mol. For the same sequence, the Tm in data set [2] came to 30.6 °C.
Turning to GTAACCGAAAGGTCTAC ((((((....))).))), the folding enthalpy in data set [1] was -13.4 kcal/mol. The Tm in data set [2] turned out to be 35.5 °C.
The corresponding values for GCGTACGAAAGTAAGCGC ((((((....)))..))) are -30.9 kcal/mol and 56.8 °C.
For the sequence GATCAAGTTGTTGATC ((((((....)))))), in data set [1], the folding enthalpy is -36.6 kcal/mol. In addition, the Tm in data set [2] turned out to be 45.1 °C.
As to GAGTAACCGAAAGGTCTC (((..(((....)))))), the folding enthalpy in data set [1] was -16.7 kcal/mol. The Tm in data set [2] was 33.2 °C.
The corresponding values for GAATTGCGAAAGCATTC (((.(((....)))))) are -13.6 kcal/mol and 36.1 °C.
Consider GGCTAACGAAAGTTTGCC (((.(((....))).))), for which, in data set [1], the folding enthalpy is -61 kcal/mol. Also, in data set [2], the Tm came to 54.7 °C.
For the sequence GATCGAAACCTCGATC ((((((....)))))), the folding enthalpy in data set [1] was -39.6 kcal/mol. In addition, the Tm in data set [2] stood at 51.3 °C.
The corresponding values for GATCGCTGCGGCGATC ((((((....)))))) are -38.9 kcal/mol and 68.9 °C.
On to GATCGGGACCCCGATC ((((((....)))))), for which the folding enthalpy in data set [1] is -39.4 kcal/mol. Also, in data set [2], the Tm worked out at 62.4 °C.
On to GGTAAGTCGAAAGACACC (((..(((....)))))), for which the folding enthalpy in data set [1] was -17.9 kcal/mol. In data set [2], the Tm was found to be 37.3 °C.
As for GTCTGCGAAAGCAGGGAC ((((((....)))..))), the folding enthalpy in data set [1] is -7.79 kcal/mol. Besides, the Tm in data set [2] turned out to be 42.8 °C.
The corresponding values for GTGTGGGAAACCACAC ((((((....)))))) are -39.2 kcal/mol and 63.4 °C.
Turning to GTCCACCGAAAGGTTGAC (((.(((....))).))), in data set [1], the folding enthalpy was -29.6 kcal/mol. Further, the Tm in data set [2] stood at 49.3 °C.
As to GATCCAACGGTGGATC ((((((....)))))), in data set [1], the folding enthalpy was -43.3 kcal/mol. In addition, the Tm in data set [2] was 49 °C.
As to CTGTTGAAAAACAG (((((....))))), the folding enthalpy in data set [1] was -23.7 kcal/mol. Besides, in data set [2], the Tm was 42.3 °C.
The corresponding values for GTCGCGGGAAACTGCGAC (((((.(....).))))) are -41.2 kcal/mol and 65.3 °C.
The corresponding values for GGGTATCCGAAAGGACCC (((..(((....)))))) are -18.6 kcal/mol and 43.9 °C.
